High-throughput results (PubChem)
An excerpt weighted towards active compounds, which were near 4.3% of everything screened.
SR-BI HDL uptake = blocks mouse SR-BI lipid uptake from DiI-HDL; Q61009; inhibition, % at 12.5 µM; 320,000 tested, 0.96% active; ldlA[mSR-BI] CHO cells, DiI-HDL uptake fluorescence, 3 h;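 active = mean replicate inhibition of at least 70% and a set share of replicates each scoring 70 or more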;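 note: 0% = median of neutral control wells and 100% = median of positive control wells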
SMARCA2 activ = activators of SMARCA2 function; MG213 cells, MMTV-luciferase reporter, dexamethasone, overnight; activation, % at 9.1 µM; 370,000 tested, 1% active; AID 652017; in the data active = activation above about 7.8%;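 note: 0% = vehicle wells and 100% = reference activator wells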
SR-BI uptake up = enhances SR-BI lipid uptake from DiI-HDL; 320,000 tested, 0.096% active; CHO ldlA[mSR-BI] cells, DiI-HDL uptake fluorescence, 3 h; 100 = double the neutral-control signal; activation, % at 12.5 µM;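 active = mean replicate activation of at least 60% and every replicate at or above 60%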;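 note: 0% = median plate neutral-control signal and 100% = twice that signal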
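system = CHO ldlA[mSR-BI] cells, LDL receptor-null, SR-BI overexpressing | medium = Ham's F12 with 0.5% BSA, HEPES 25 mM, pH 7.4 | probe or stimulus = DiI-HDL 10 µg/mL | compound dosing = single-point compound dose | incubation = compound exposure 3 h, 37 °C | technique = DiI fluorescence, bottom read | read-out = cell-associated DiI fluorescence as measure of HDL uptake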
Yeast superoxide = yeast age-related superoxide inhibition as caloric restriction mimetic. S. cerevisiae aged cells, superoxide DHE fluorescence; hits give low values. 330,000 tested, 0.18% active. superoxide response (% of plate mean), % at 10 µM;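 active = superoxide response under a set limit, about three screen SD below normal, cut at about 65% in these data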;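 note: yeast aged for seven days with compound at 30 °C before DHE staining; 100% = average MFI of all compound-treated wells on the plate with controls excluded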
AHR activator = activates the human aryl hydrocarbon receptor; 320,000 tested, 2.5% active; AHR-responsive luciferase reporter cells, luminescence; activation, % at 5 µM; in the data active = activation above about 47%;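 note: 0% = vehicle wells and 100% = reference agonist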
Target sequence (P35869 whole entry, looked up): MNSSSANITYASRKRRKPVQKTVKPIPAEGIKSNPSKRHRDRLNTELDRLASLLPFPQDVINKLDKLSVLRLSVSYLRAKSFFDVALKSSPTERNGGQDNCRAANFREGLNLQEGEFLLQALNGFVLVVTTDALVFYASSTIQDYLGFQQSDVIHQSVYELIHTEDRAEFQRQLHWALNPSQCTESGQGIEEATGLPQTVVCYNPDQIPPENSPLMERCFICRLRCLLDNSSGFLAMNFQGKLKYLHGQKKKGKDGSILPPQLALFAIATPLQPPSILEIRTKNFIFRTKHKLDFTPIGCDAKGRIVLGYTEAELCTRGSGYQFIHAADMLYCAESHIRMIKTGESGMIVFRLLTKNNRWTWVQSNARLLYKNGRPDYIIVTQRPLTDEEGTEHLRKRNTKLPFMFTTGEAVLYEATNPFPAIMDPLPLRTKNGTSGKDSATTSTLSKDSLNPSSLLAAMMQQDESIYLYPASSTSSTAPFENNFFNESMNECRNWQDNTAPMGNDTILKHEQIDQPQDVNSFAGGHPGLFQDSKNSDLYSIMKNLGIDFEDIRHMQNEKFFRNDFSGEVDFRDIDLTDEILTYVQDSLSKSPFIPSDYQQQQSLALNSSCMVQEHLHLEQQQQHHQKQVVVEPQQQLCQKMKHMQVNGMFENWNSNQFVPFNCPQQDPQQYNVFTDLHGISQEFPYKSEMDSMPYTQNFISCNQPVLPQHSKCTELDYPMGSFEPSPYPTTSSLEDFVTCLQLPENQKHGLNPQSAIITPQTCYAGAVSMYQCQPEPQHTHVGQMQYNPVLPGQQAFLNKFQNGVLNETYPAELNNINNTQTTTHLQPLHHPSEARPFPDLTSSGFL
Lipid droplet = modulators of hepatic lipid droplet formation; AML12 mouse hepatocytes, oleate lipid droplets, BODIPY imaging; 240,000 tested, 0.4% active; AID 1656; inhibition, % at 6.5 µM;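 active = lipid droplet intensity inhibited by at least 50%, with more than 500 cells counted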
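System: AML12 hepatocytes (mouse). Probe or stimulus: oleic acid at 100 µM to induce lipid droplet formation. Times: overnight treatment with compound plus oleate. Detection: Image-based BODIPY and DAPI two-channel analysis. Evaluation: percent inhibition of filter-corrected integrated lipid droplet intensity per well.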
* = called active by the depositor; ? = inconclusive; · = no result shown.

SMILES	SR-BI HDL uptake	SMARCA2 activ	SR-BI uptake up	Yeast superoxide	AHR activator	Lipid droplet
COc1ccc2[nH]cc(CCn3ccc(O)c(C/C=C/c4ccccc4)c3=O)c2c1	9.0	-3.9	-9.0	97.0	5.5	40.3
CCN1Cc2c(/C=C/c3ccccc3)nc3ccc(OC)cc3c2N(c2cccc(Cl)c2)C1	51.6	-1.2	-51.6	89.7	65.0*	-33.8
CN(C)c1ccc(-c2sc(Nc3ccccc3)n[n+]2-c2ccc(F)cc2)cc1	23.7	2.5	-23.7	109.1	13.3	-8.2
Cc1cccc(-c2cccc3c4c([nH]c23)[C@@H]2C[C@H](N(C)C(=O)c3ccco3)[C@H]([C@H](C)O)CN2CC4)c1	·	1.0	·	·	·	·
COc1cccc(-c2c(C(=O)N/N=C(\C)c3cccnc3)nnn2-c2nonc2N)c1	-45.5	-1.6	45.5	97.0	61.7*	-11.4
COC(=O)C1=C(C)N(C)C(=NCc2cccc(C(F)(F)F)c2)NC1c1ccc(C(F)(F)F)cc1 (configuration not stated)	·	-2.4	·	·	·	·
N#CC1C(C#N)N2CCCN2C1c1ccc(Cl)cc1 (configuration not stated)	15.3	-3.3	-15.3	96.8	48.4*	2.4
COc1cc(C2Nc3cc(C)c(C)cc3NC3=C2C(=O)CC(C)(C)C3)ccc1OC(C)=O (configuration not stated)	25.6	-1.8	-25.6	81.5	61.0*	0.4
COc1cccc(OC)c1C(=O)Nc1nnc(-c2ccc(F)cc2)s1	4.6	0.4	-4.6	81.7	73.6*	-5.1
CC(C)(C)S(=O)(=O)N1C[C@@H]2CC(=O)C(CCO)=C2[C@H]1CCO	·	-3.3	·	·	·	·
Nc1[nH]c(C(=O)c2ccccc2)c(-c2ccc(Cl)cc2)c1C(=O)c1c[nH]c2cc(F)ccc12	·	-3.8	·	·	·	·
O=C(N/N=C/c1cccc2ccccc12)c1cc2ccccc2o1	14.6	-1.3	-14.6	·	·	-12.8
Cc1ccc(CNC(=O)C2c3ccccc3C(=O)N3CCc4ccccc4C23)o1 (configuration not stated)	3.3	-0.7	-3.3	119.6	115.0*	·
COCCn1c(C)cc(C(=O)COC(=O)c2ccc(Br)o2)c1C	-4.7	1.6	4.7	89.1	2.4	-22.9
COc1cccc(Nc2nc(NCCO)c3ccccc3n2)c1	-13.0	1.4	13.0	98.8	49.2*	-12.7
O=C(N/N=C/c1c(O)ccc2ccccc12)c1ccc(CO)nc1	42.8	-3.0	-42.8	101.9	22.9	-32.3
CCCC(=O)OC[C@H]1CN([C@H](C)c2ccccc2)S(=O)(=O)c2c(F)cccc2O1	·	0.3	·	·	·	·
FC(F)(F)c1ccccc1Cc1c(-c2ccco2)nc2c3ccccc3ccn12	·	3.6	·	·	·	·
COc1ccc(NC(=O)c2sccc2-n2cccc2)cc1	43.0	-1.5	-43.1	101.4	26.0	-2.8
COc1ccc(C(=O)Nc2cc(=O)n(C)c(=O)n2C)cc1	2.0	1.7	-2.0	89.0	1.7	-11.9
COCCn1c(SCC(=O)Nc2ccc(C(N)=O)cc2)nc2c([nH]c3ccccc32)c1=O	-20.9	-3.2	20.9	87.5	51.8*	-5.2
Cc1cc(Cl)nc(SCC(=O)c2ccccc2)n1	-14.7	1.5	14.7	109.8	61.3*	3.5
CC1=NN(c2ccccc2)C(=O)/C1=C/c1ccc[nH]1	10.0	1.4	-10.0	104.4	85.2*	16.3
C#CCN1C(=O)[C@]2(NCCc3c2[nH]c2ccc(OC)cc32)c2ccccc21	·	-0.3	·	·	·	·
COc1ccc(-c2c(-c3ccsc3)oc3ccc(N4CCOCC4)cc23)cc1	75.5*	0.7	-75.5	96.5	47.1*	·
SMILES	SR-BI HDL uptake	SMARCA2 activ	SR-BI uptake up	Yeast superoxide	AHR activator	Lipid droplet
CCOc1ccc(NC(=O)CN(C)C(=O)c2ccccc2CCc2ccccc2)cc1OCC	94.1*	-2.8	-94.1	132.4	6.0	·
O=C1c2cccc3cccc(c23)C(=O)N1CCO	·	5.0	·	·	·	·
Nn1c(SCC(=O)NC2CCCCC2)nnc1-c1n[nH]c2c1CCC2	·	-3.4	·	·	·	·
CCOC(=O)c1csc(NC(=O)C2CCCN(S(=O)(=O)c3cccs3)C2)n1 (configuration not stated)	·	-4.6	·	·	·	·
C=CCc1cc(C)cc(C)c1OCCn1cncn1	5.5	-3.8	-5.5	95.2	59.5*	-12.3
FC(F)(F)c1cc(C(F)(F)F)n2nc(-c3sccc3-n3cccc3)cc2n1	-0.1	-4.5	0.1	96.7	10.3	·
O=C(Nc1ccc(N2CCCC2)c(Cl)c1)c1cccc(-c2cc3ccccc3oc2=O)c1	86.6*	0.6	-86.6	107.8	18.9	18.0
COc1ccc(S(=O)(=O)N2CCCCC2)cc1NC(=O)c1ccc(Cl)nc1	34.6	-1.2	-34.6	92.1	16.4	·
O=C(NN=Cc1ccccc1OC(F)F)c1ccc(NS(=O)(=O)c2cccs2)cc1	82.4*	-2.6	-82.4	92.4	12.3	·
Cn1nc(C(=O)N2CCN(c3ccccc3F)CC2)c2c1-c1ccccc1S(=O)(=O)C2	35.3	-1.3	-35.3	98.4	2.9	32.1
COc1ccccc1C(=O)Nc1cccc2cccnc12	25.4	2.8	-25.4	95.5	78.2*	-13.9
C=CC[n+]1ccc(/C=C2\C=Cc3cc(C)ccc3N2CC)c2ccccc21	92.3*	·	-92.3	·	·	-36.8
CC(C)c1cc(-c2cc(-c3ccccc3)on2)nc(NC2CCCC2)n1	75.3*	0.8	-75.3	108.1	4.3	·
C=CCSc1cc(C)nc2c(-c3ccccc3)cnn12	18.7	7.7	-18.7	89.8	98.6*	·
CCOC(=O)CNC(=O)CSc1nnc(-c2ccccc2)n1CC	·	2.8	·	·	·	·
NS(=O)(=O)c1ccc(NC(=O)CSc2nnc(-c3cccs3)o2)cc1	·	-3.9	·	·	·	·
COc1ccc(CNC(=O)C2CC(c3ccc(OC)cc3)=NO2)cc1 (configuration not stated)	-0.4	2.2	0.4	115.9	0.7	·
Nc1c(C(=O)N2CCCCCC2)oc2ccccc12	-23.4	-0.4	23.4	98.8	73.5*	-3.4
Cc1ccc2nc(NC(=O)c3ccccn3)sc2c1	-0.1	-8.8	0.1	88.6	2.1	-18.7
O=[N+]([O-])c1ccc(Oc2cccc(F)c2)c2ccncc12	-12.0	0.1	12.0	77.2	55.0*	-4.9
Cc1ccc2[nH]c3c(N4CCN(Cc5ccccc5)CC4)ncnc3c2c1	-6.3	-1.1	6.3	100.2	65.1*	-32.5
CCOC(=O)N1CCC(N2CC34C=CC(O3)C(C(=O)Nc3ccc(C)cc3)C4C2=O)CC1 (configuration not stated)	-14.1	-0.6	14.1	95.4	77.2*	·
CCOc1cc(/C=N/NC(=O)c2ccc(-c3csc(Nc4ccc(C)cc4)n3)cc2)ccc1OCC(=O)O	?	-0.8	-71.4	·	·	33.1
CCCCOc1ccc(NC(=O)CN2CCN(CC)CC2)cc1	-6.3	-0.8	6.3	98.1	·	-24.8
